Converted amounts (≈) assume the structure as drawn.
What was measured:
Type in all cases: functional
Staphylococcus aureus [1] = test: Antibacterial activity against Staphylococcus aureus ATCC 25923 by microbroth dilution technique
Method in brief: (§1)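 Read-out was the minimum inhibitory concentration (MIC), found by broth microdilution.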

Staphylococcus aureus [2] = test: Antibacterial activity against methicillin-susceptible Staphylococcus aureus ATCC 29213 by microbroth dilution technique; method in brief: as §1
Staphylococcus aureus [3] = test: Antibacterial activity against methicillin-resistant Staphylococcus aureus ATCC 43300 by microbroth dilution technique
[4] = system: Staphylococcus epidermidis; test: Antibacterial activity against Staphylococcus epidermidis ATCC 12228 by microbroth dilution technique; method in brief: as §1
Escherichia coli [5] = test: Antibacterial activity against Escherichia coli ATCC 25922 by microbroth dilution technique; method in brief: as §1
Escherichia coli [6] = test: Antibacterial activity against Escherichia coli ATCC 35218 by microbroth dilution technique; method in brief: as §1

Work on `CCCC[C@H](CN(O)C=O)C(=O)N1CC=C[C@H]1C(=O)Nc1ccc(F)cc1` yielded an MIC (Staphylococcus aureus [1]) of 2 µg/mL (≈ 5.3 µM), an MIC (Staphylococcus aureus [2]) of 2 µg/mL (≈ 5.3 µM) and an MIC (Staphylococcus aureus [3]) of 1 µg/mL (≈ 2.65 µM). For the same molecule, the MIC [4] was 4 µg/mL (≈ 10.6 µM), the MIC (Escherichia coli [5]) was greater than 64 µg/mL and the MIC (Escherichia coli [6]) was 64 µg/mL (≈ 170 µM).

For `CCCC[C@H](CN(O)C=O)C(=O)N1CC=C[C@H]1C(=O)Nc1ccc([N+](=O)[O-])cc1`, the MIC (Staphylococcus aureus [1]) was 0.5 µg/mL (≈ 1.24 µM), the MIC (Staphylococcus aureus [2]) was 2 µg/mL (≈ 4.95 µM) and the MIC (Staphylococcus aureus [3]) was 0.5 µg/mL (≈ 1.24 µM). For the same molecule, the MIC [4] was 0.5 µg/mL (≈ 1.24 µM), the MIC (Escherichia coli [5]) was greater than 64 µg/mL and the MIC (Escherichia coli [6]) was 32 µg/mL (≈ 79.1 µM).

Molecule `CCCC[C@H](CN(O)C=O)C(=O)N1CC=C[C@H]1C(=O)Nc1ccc(OC)cc1` has an MIC (Staphylococcus aureus [1]) of 0.5 µg/mL (≈ 1.28 µM), an MIC (Staphylococcus aureus [2]) of 2 µg/mL (≈ 5.14 µM) and an MIC (Staphylococcus aureus [3]) of 1 µg/mL (≈ 2.57 µM). For the same molecule, the MIC [4] was 2 µg/mL (≈ 5.14 µM), the MIC (Escherichia coli [5]) was greater than 64 µg/mL and the MIC (Escherichia coli [6]) was greater than 64 µg/mL.

`CCCC[C@H](CN(O)C=O)C(=O)N1CC=C[C@H]1C(=O)Nc1nnc(C(F)(F)F)s1` was tested, and the MIC (Staphylococcus aureus [1]) was 32 µg/mL (≈ 73.5 µM), the MIC (Staphylococcus aureus [2]) was 16 µg/mL (≈ 36.7 µM) and the MIC (Staphylococcus aureus [3]) was 8 µg/mL (≈ 18.4 µM). For the same molecule, the MIC [4] was 16 µg/mL (≈ 36.7 µM), the MIC (Escherichia coli [5]) was greater than 64 µg/mL and the MIC (Escherichia coli [6]) was greater than 64 µg/mL.

With `CCCC[C@H](CN(O)C=O)C(=O)N1CC=C[C@H]1C(=O)N[C@@H](C)c1ccccc1` the MIC (Staphylococcus aureus [1]) was 4 µg/mL (≈ 10.3 µM), the MIC (Staphylococcus aureus [2]) was 16 µg/mL (≈ 41.3 µM) and the MIC (Staphylococcus aureus [3]) was 8 µg/mL (≈ 20.6 µM). The MIC [4] was 8 µg/mL (≈ 20.6 µM), the MIC (Escherichia coli [5]) was greater than 64 µg/mL and the MIC (Escherichia coli [6]) was greater than 64 µg/mL.

`CCCC[C@H](CN(O)C=O)C(=O)N1CC=C[C@H]1C(=O)N[C@H](C)c1ccccc1` gave an MIC (Staphylococcus aureus [1]) of 4 µg/mL (≈ 10.3 µM), an MIC (Staphylococcus aureus [2]) of 16 µg/mL (≈ 41.3 µM) and an MIC (Staphylococcus aureus [3]) of 2 µg/mL (≈ 5.16 µM). The MIC [4] was 4 µg/mL (≈ 10.3 µM), the MIC (Escherichia coli [5]) was greater than 64 µg/mL and the MIC (Escherichia coli [6]) was greater than 64 µg/mL.

Work on `CCCC[C@H](CN(O)C=O)C(=O)N1CC=C[C@H]1C(=O)Nc1ccccc1` yielded an MIC (Staphylococcus aureus [1]) of 4 µg/mL (≈ 11.1 µM), an MIC (Staphylococcus aureus [2]) of 8 µg/mL (≈ 22.3 µM) and an MIC (Staphylococcus aureus [3]) of 1 µg/mL (≈ 2.78 µM). It also gave an MIC [4] of 2 µg/mL (≈ 5.56 µM), an MIC (Escherichia coli [5]) greater than 64 µg/mL and an MIC (Escherichia coli [6]) of 64 µg/mL (≈ 178 µM).

For `CCCC[C@H](CN(O)C=O)C(=O)N1CCC[C@H]1C(=O)Nc1ccc(F)c[n+]1[O-]`, the MIC (Staphylococcus aureus [1]) was 0.25 µg/mL (≈ 0.631 µM), the MIC (Staphylococcus aureus [2]) was 1 µg/mL (≈ 2.52 µM) and the MIC (Staphylococcus aureus [3]) was 0.5 µg/mL (≈ 1.26 µM). For the same molecule, the MIC [4] was 0.5 µg/mL (≈ 1.26 µM), the MIC (Escherichia coli [5]) was 64 µg/mL (≈ 161 µM) and the MIC (Escherichia coli [6]) was 64 µg/mL (≈ 161 µM).

In the case of `O=C(O)c1cn(C2CC2)c2cc(N3CCNCC3)c(F)cc2c1=O` [CIPROFLOXACIN], the MIC (Staphylococcus aureus [1]) is reported as 0.5 µg/mL (≈ 1.51 µM), the MIC (Staphylococcus aureus [2]) is reported as 0.5 µg/mL (≈ 1.51 µM) and the MIC (Staphylococcus aureus [3]) is reported as 1 µg/mL (≈ 3.02 µM). For the same molecule, the MIC [4] was 0.25 µg/mL (≈ 0.754 µM), the MIC (Escherichia coli [5]) was less than 0.0312 µg/mL and the MIC (Escherichia coli [6]) was less than 0.0312 µg/mL.

`CC(=O)NC[C@H]1CN(c2ccc(N3CCOCC3)c(F)c2)C(=O)O1` [LINEZOLID] showed an MIC [4] of 0.5 µg/mL (≈ 1.48 µM), an MIC (Escherichia coli [5]) greater than 64 µg/mL and an MIC (Escherichia coli [6]) greater than 64 µg/mL.

For `CC1(C)S[C@@H]2[C@H](NC(=O)Cc3ccccc3)C(=O)N2[C@H]1C(=O)O` [PENICILLIN G], the MIC (Staphylococcus aureus [1]) was 0.0625 µg/mL (≈ 0.187 µM), the MIC (Staphylococcus aureus [2]) was 1 µg/mL (≈ 2.99 µM) and the MIC (Staphylococcus aureus [3]) was 64 µg/mL (≈ 191 µM). For the same molecule, the MIC [4] was 2 µg/mL (≈ 5.98 µM), the MIC (Escherichia coli [5]) was greater than 64 µg/mL and the MIC (Escherichia coli [6]) was greater than 64 µg/mL.

`CN[C@H](CC(C)C)C(=O)N[C@H]1C(=O)N[C@@H](CC(N)=O)C(=O)N[C@H]2C(=O)N[C@H]3C(=O)N[C@H](C(=O)N[C@H](C(=O)O)c4cc(O)cc(O)c4-c4cc3ccc4O)[C@H](O)c3ccc(c(Cl)c3)Oc3cc2cc(c3O[C@@H]2O[C@H](CO)[C@@H](O)[C@H](O)[C@H]2O[C@H]2C[C@](C)(N)[C@H](O)[C@H](C)O2)Oc2ccc(cc2Cl)[C@H]1O` [VANCOMYCIN] was tested, and the MIC (Escherichia coli [5]) was greater than 64 µg/mL and the MIC (Escherichia coli [6]) was greater than 64 µg/mL.
